MDM2 E3 inh: MDM2-luciferase reporter signal enhancers, primary screen, MDM2 E3 ligase inhibitor project, cell-based, luminescence, 1536-well. cell-based MDM2 ubiquitination luciferase reporter, 2 h; 0 = plate control, 100 = twice control, blank-subtracted. actives 0.11% (n = 210,000). signal enhancement, % at 5 µM. AID 1230, 2008;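 active = signal enhancement of 30% or more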;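 also: luminescence tracks abundance of the self-degrading MDM2-luciferase fusion protein; higher signal means inhibition of MDM2 E3 ligase activity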
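Material: Stable MDM2–luciferase fusion reporter cells | Amount: 2000 cells seeded into each well | Dosing: One concentration, 5 µM, with 0.2% DMSO | Incubation: 4 h cell settling then 2 h compound exposure, 37 °C | Measured by: Luciferase luminescence | Read-out basis: % enhancement relative to plate controls after blank subtraction | Benchmarks: Control and blank well means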
NPY-Y2 antag: NPY-Y2 receptor antagonists, primary screen, cell-based; AID 793, 2007; actives 0.99% (n = 140,000); Neuropeptide Y receptor type 2 (Homo sapiens), P49146; inhibition, % at 2.7 µM; NPY-Y2 expressing cells, antagonist mode; in the data active = inhibition above about 17%
Target sequence (P49146 whole entry, looked up): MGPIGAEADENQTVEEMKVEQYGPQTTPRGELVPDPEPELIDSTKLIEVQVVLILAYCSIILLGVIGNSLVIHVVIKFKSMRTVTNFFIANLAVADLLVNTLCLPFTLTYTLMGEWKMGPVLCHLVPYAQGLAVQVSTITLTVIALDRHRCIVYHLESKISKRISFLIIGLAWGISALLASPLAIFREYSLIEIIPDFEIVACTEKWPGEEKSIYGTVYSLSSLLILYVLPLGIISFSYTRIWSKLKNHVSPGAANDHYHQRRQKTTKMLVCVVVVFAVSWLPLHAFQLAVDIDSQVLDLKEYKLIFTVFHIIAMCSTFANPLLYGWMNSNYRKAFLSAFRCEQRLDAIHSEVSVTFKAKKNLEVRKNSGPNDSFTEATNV
NPY-Y1 PAM-ag: NPY-Y1 receptor potentiators or agonists, primary screen, cell-based; NPY-Y1 expressing cells, potentiator/agonist activation; activation, % at 3.6 µM; actives 0.37% (n = 220,000); in the data active = activation above about 33%, passing the limit was not always enough;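 also: cells stimulated with NPY at EC10 then isoproterenol at EC100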
Measles CPE: compounds protecting cells from measles virus cytopathic effect, primary screen, measles RdRp inhibitor project, single point, MLSMR library, absorbance | AID 841, 2007 | Measles virus-infected cells, CPE protection | actives 1.5% (n = 140,000) | protection (pct of control), % at 4 µM; in the data active = protection mostly above about 24%, no sharp cut-off; inactive = mostly below about 26%
NPY2 pot ag: NPY-Y2 potentiators or agonists, primary screen, cell-based | cells expressing NPY-Y2, potentiator/agonist read-out | activation, % at 3.6 µM | actives 0.45% (n = 220,000); in the data active = activation above about 27%;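 also: cells stimulated with NPY near EC25 plus isoproterenol at EC100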
NPY Y1 blocker: NPY-Y1 receptor antagonists, primary screen, cell-based. inhibition, % at 3.6 µM. HEK293-CNG Y1 cells, membrane potential fluorescence; NPY at EC95, then isoproterenol. AID 1040, 2008. actives 1% (n = 200,000). Neuropeptide Y receptor type 1 (Homo sapiens), P25929;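 active = inhibition above the campaign mean inhibition of all tested compounds plus 3 SD, cut at about 20% in these data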
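Benchmarks – high control isoproterenol alone, low control NPY with isoproterenol · Material – HEK293 Y1/CNG channel cell line · Times – dye 3 h, compound 60 min room temperature, stimulation 45 min · Probe or stimulus – NPY (25 nM), isoproterenol (1 µM), Ro 20-1724 (25 µM) · Evaluation – % inhibition of NPY effect · Signal – fluorescence, membrane potential probe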
Numbers stand for hits; i = inactive; nt = no result given. Hits are enriched below; roughly 2.8% of the tested compounds scored in any of these assays.

SMILES	MDM2 E3 inh	NPY-Y2 antag	NPY-Y1 PAM-ag	Measles CPE	NPY2 pot ag	NPY Y1 blocker
Cc1cc(NC(=O)c2cc(-c3ccc(C)s3)nc3ccccc23)no1	i	i	i	i	i	i
CCN(CC)S(=O)(=O)c1cc(C(=O)Nc2cccnc2Cl)ccc1Cl	i	nt	i	nt	i	i
Cc1ccc(NC(=O)c2cc(-c3ccc(C)o3)nc3ccccc23)cc1	i	115	i	i	i	118
CCOc1ccc(C(=O)NCC(=O)OC2CCOC2=O)cc1OCC (stereo unspecified)	i	i	i	42	i	i
Cc1nnc(SC(C)C(=O)Nc2ccc(Cl)cn2)n1Cc1ccccc1 (stereo unspecified)	i	i	i	i	i	i
Cc1nc(CSc2nsc(/C=C/N(C)C)c2C#N)cs1	31	nt	i	nt	i	i
COc1ccc(OC)c(C2C3=C(CC(C)(C)CC3=O)Nc3nnnn32)c1 (stereo unspecified)	nt	i	i	31	i	i
CCN1c2ccccc2-c2nc3ccccc3n2C1c1cccs1 (stereo unspecified)	i	25	i	i	i	37
COc1ccc(Cl)cc1NC(=S)N1CCCC1	i	nt	i	nt	i	i
OCCNCc1cc(Br)ccc1OCc1ccc(Cl)cc1Cl	i	28	i	i	i	43
CSc1nc2c(c(=O)n1-c1ccc(F)cc1)SCC2	nt	i	i	44	i	i
O=C(/C=C/c1ccccc1)N/C(=C/c1ccccc1)C(=O)N1CCCCC1	i	i	i	47.3	i	i
O=C(NCCc1ccncc1)c1ccccc1F	i	i	i	i	i	i
CC(C)CCc1noc(CN(CC2CCC2)CC2CCCO2)n1 (stereo unspecified)	i	nt	i	nt	i	nt
COC(=O)c1cc(Br)c(=O)n(Cc2ccncc2)c1	i	i	i	i	i	i
CCC(CC)C1C(C#N)=C(N)Oc2n[nH]c(-c3ccccc3)c21 (stereo unspecified)	i	i	49.0	i	37.8	i
Cc1cc(C)c(S(=O)(=O)Nc2ccc(OCC(=O)O)cc2)c(C)c1	i	i	47	i	51	i
CCc1cccc(NC(=O)Cn2cccc2)c1	i	i	i	50	i	i
CCN(C(=O)COc1cccc2cccnc12)C1CCS(=O)(=O)C1 (stereo unspecified)	i	nt	i	nt	i	i
CC(CCc1ccccc1)NC(=O)COC(=O)c1ccc(S(C)(=O)=O)c([N+](=O)[O-])c1 (stereo unspecified)	i	nt	66	nt	52	i
Cc1cc2ncn(C(=O)N3CCC(C)CC3)c2cc1C	38	i	i	i	i	i
N#CCSc1ccc(-c2nc3ccccc3[nH]2)cn1	i	nt	i	nt	i	i
COc1ccc2c(c1)C(C)=CC(C)(C)N2C(=O)C(C)N1C(=O)c2ccccc2C1=O (stereo unspecified)	i	i	i	i	i	i
CC(=O)c1sc(NC(=O)C=C(C)C)nc1C	i	i	i	i	i	i
O=C1Nc2ccccc2/C1=N\N=C\C1=C(N2CCOCC2)C(=C\c2ccccc2)/CC1	i	i	46	i	42	i
SMILES	MDM2 E3 inh	NPY-Y2 antag	NPY-Y1 PAM-ag	Measles CPE	NPY2 pot ag	NPY Y1 blocker
CCc1ccc2[nH]c(=O)c(CN(Cc3ccccc3OC)Cc3nnnn3Cc3ccco3)cc2c1	i	19	i	i	i	i
CN(C(=O)COC(=O)C1c2ccccc2Oc2ccccc21)C1CCS(=O)(=O)C1 (stereo unspecified)	i	i	i	i	i	i
Cc1nc(CSc2nnc(N)s2)cs1	i	nt	i	nt	i	i
CC(C)(C)c1ccc(C2CC2C(=O)N/N=C\c2cc3ccccc3nc2Cl)cc1 (stereo unspecified)	i	i	i	51.4	i	i
O=C(OCc1nnc(-c2ccccc2)o1)c1ccc2c(c1)OCCO2	i	19.8	i	i	i	i
CCC(CC)C1C(C#N)=C(N)Oc2n[nH]c(C)c21 (stereo unspecified)	i	i	i	i	i	i
Cc1ccc(-c2nc(N)sc2CC(=O)OCC(=O)N2C(C)CCCC2C)cc1 (stereo unspecified)	nt	i	i	i	i	i
Cc1ccc(Cn2nnc3c(=O)[nH]c(C4CCCN(S(=O)(=O)c5ccccc5)C4)nc32)cc1 (stereo unspecified)	i	i	i	46	i	i
CCCCC[C@H](O)/C=C/[C@@H]1[C@@H](C/C=C\CCCC(=O)OC)[C@@H](O)C[C@H]1O	nt	20	i	i	i	63
COC(=O)COC(=O)c1ccc(-n2nnnc2SC)cc1	i	i	i	54	i	i
Clc1ccc(CNCc2cccs2)c(Cl)c1	i	i	i	i	i	i
Cc1oc(CC(C)C)cc1C(=O)Nc1cccc2ccccc12	i	i	i	37	i	i
CN(C)/C=C(/C(=O)c1ccccc1Cl)S(=O)(=O)c1ccccc1	nt	i	i	nt	i	39
Cc1nc(CCNC(=O)Cc2ccc(Cl)cc2)cs1	i	i	i	39	i	i
O=C(CSc1nnc2n(C3CCCC3)c(=O)c3ccccc3n12)N1CCCCCC1	i	i	92	i	86	i
N#Cc1c(Nc2ccccc2)sc(C(=O)c2ccccc2)c1N	i	i	i	68	i	i
COc1ccc(C/C(C)=N/NC(=S)Nc2ccc(Cl)cc2)cc1	i	nt	i	nt	i	nt
CCOC(=O)C1CCN(C(=S)Nc2cc(C)ccc2C)CC1	98	i	i	i	i	i
CC(=O)N1CC2([N+](=O)[O-])CN(C(C)=O)CC([N+](=O)[O-])(C1)C2(C)C	i	nt	i	nt	i	i
Cc1ccc([N+](=O)[O-])cc1NC(=O)Nc1cccc(F)c1	i	nt	i	nt	i	nt
Cc1cc(C)n(C(=O)CN2C(=O)c3ccccc3C2=O)n1	i	i	i	i	i	i
c1coc(-c2nc3ccccc3nc2-c2ccco2)c1	i	i	i	41	i	i
Cn1c(=O)c2sccc2n2c(CCCC(=O)NCc3ccc4c(c3)OCO4)nnc12	i	i	i	i	i	i
Cc1oc(-c2ccccc2F)nc1CSCC(=O)NCc1ccc2c(c1)OCO2	i	i	i	i	i	i
O=C(NCc1cccnc1)/C(=C\c1ccc(-c2ccc(Cl)c(Cl)c2)o1)S(=O)(=O)c1ccccc1	nt	17	i	i	i	24
CN(C)c1nccc(N(Cc2ccccc2)Cc2ccccc2)c1C#N	i	22	i	i	i	66

High-throughput results from PubChem.
